Bioassay records from PubChem.
CHT inh = inhibitors of human choline transporter CHT | B-score at 10 µM | Q9GZV3 | 310,000 compounds, 0.86% hits | AID 488975 | CHT-expressing cells, membrane potential dye, choline response; active compounds read low;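 active = B-score over 3 SD under the library average, and starting fluorescence ratio not unusually high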;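 note: choline stimulus applied at its EC90 after an EC20 pre-addition; B-score computed on integrated fluorescence ratio after choline addition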
HSF1 inh = HSF1 inhibition. NIH3T3-HGL HSE-luciferase, MG132-induced, luminescence 8 h; active compounds read low. activity change, negative = inhibition, % at 7.5 µM (by protocol). 300,000 compounds, 0.77% hits;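 active = more than half of replicate wells show activity change below -50%, luminescence cut by over half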;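 note: luciferase reports HSF-1 transcriptional activity via heat shock element; 0% = median of DMSO wells and -100% = zero luminescence signal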
CHT PAM = allosteric activators of human choline transporter CHT | B-score at 10 µM | AID 488977 | CHT-expressing cells, membrane potential dye, choline EC20; active compounds read high; LV-AA mutant CHT in HEK293 cells | 310,000 compounds, 0.49% hits;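 active = initial fluorescence not abnormally high and integrated response B-score, plate-corrected, over 3 SD above library mean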
HSF-1 act = increases HSF-1 driven luciferase reporter signal; NIH3T3-HGL HSF-1 luciferase reporter, MG132, 8 h; 100% = twice DMSO control signal; activation, % at 9 µM; 300,000 compounds, 1.7% hits;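 active = mean replicate activation of at least 50% with a set share of replicates each reaching 50%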;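 note: 0% = median of the neutral control wells and 100% = twice that signal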
PHOSPHO1 inh = blocks human PHOSPHO1 phosphatase activity | Q8TCT1 | recombinant PHOSPHO1, absorbance phosphatase assay | 290,000 compounds, 1.1% hits | inhibition, % at 13.3 µM | AID 1565; in the data active = inhibition above about 60%
Target sequence (Q8TCT1 whole entry, looked up): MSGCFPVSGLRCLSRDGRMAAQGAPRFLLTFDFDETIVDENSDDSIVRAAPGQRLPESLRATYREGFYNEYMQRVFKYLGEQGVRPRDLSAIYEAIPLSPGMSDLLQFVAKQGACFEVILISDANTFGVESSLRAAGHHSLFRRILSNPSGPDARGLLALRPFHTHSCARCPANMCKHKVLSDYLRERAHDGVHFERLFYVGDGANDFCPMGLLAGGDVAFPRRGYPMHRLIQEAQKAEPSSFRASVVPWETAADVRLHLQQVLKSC
Hep lipid drop = hepatic lipid droplet formation modulation; AML12 mouse hepatocytes, oleate lipid droplets, BODIPY imaging; inhibition, % at 6.5 µM; 240,000 compounds, 0.4% hits; AID 1656;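 active = lipid droplet intensity inhibited by at least 50%, with more than 500 cells counted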
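Material: mouse AML12 hepatocyte cell line, fixed after treatment; Timing: compound with oleate, overnight; Technique: high-content imaging of BODIPY-stained droplets and DAPI nuclei; Probe or stimulus: oleate, 100 µM final; Dosing: compound at 6.5 µM only.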
* hit, by the source's call; i = inactive; ? = inconclusive; / = not tested or not shown. Shown are actives, neighbours in structure and some others; about 4.9% of the full set was active somewhere.

SMILES | CHT inh | HSF1 inh | CHT PAM | HSF-1 act | PHOSPHO1 inh | Hep lipid drop
CCC1Sc2ccc(S(=O)(=O)Nc3ccc(OC)cc3)cc2NC1=O (stereo not given) | i | -56.3* | i | -66.3 | 26.1 | -8.4
O=C(CSc1ncnc2c1nnn2Cc1ccccc1)NC1CCCCC1 | i | 66.2 | i | 80.2* | 42.7 | -2.4
O=S(=O)(N1CCCCC1)n1nnc2ccccc21 | i | -52.6* | i | -63.6 | 3.6 | 12.3
O=C(NCCc1ccc(O)c(O)c1)C1COc2ccccc2O1 (stereo not given) | i | 70.9 | i | 120.8* | 34.8 | -6.0
O=C(CCN1C(=O)/C(=C/c2ccccc2)SC1=S)N1CCCCCC1 | i | 7.6 | i | 26.2 | 27.5 | -11.0
Cn1c(=O)c(C(=O)COC(=O)c2cc(-c3ccccc3)nc3ccccc23)c(N)n(Cc2ccccc2)c1=O | i | -1.6 | i | -10.2 | -11.1 | -5.3
COc1ccc(C(=O)c2sc(Nc3ccccc3)nc2N)cc1 | i | 10.5 | i | -0.9 | 24.1 | -5.2
CCN(Cc1ccccc1)C(=O)c1ccc(NC(=O)c2ccc(OC)cc2)cc1 | i | -3.0 | i | 23.6 | 16.2 | -8.5
O=C(CCn1c(=O)oc2ccccc21)Nc1ccccc1 | i | 45.8 | i | 100.8* | 9.6 | /
CCOc1ccsc1C(=O)O | i | -2.9 | i | -3.3 | 6.1 | -3.2
COc1ccc(-c2nnc3ccc(SC(C(C)=O)C(C)=O)nn23)cc1OC | i | -2.9 | i | 11.9 | 106.0* | /
CCCCNC(=O)Nc1nnc(C(C)(C)C)s1 | i | 27.1 | i | 55.9* | 33.1 | -10.9
COc1ccc(OC)c(Nc2nc(-c3sc(N)nc3C)cs2)c1 | i | -8.8 | i | -1.3 | 52.7 | -5.0
CN(Cc1nnc(-c2ccc(F)cc2)o1)c1ccccc1 | i | 13.2 | i | 59.7* | 9.6 | -13.2
C/C(=N\NC(=O)c1ccc(-c2ccccc2)cc1)C1C(=O)c2ccccc2C1=O | i | 4.7 | i | -17.1 | 28.3 | -30.8
CCC(=O)NC(=S)Nc1ccc(NC(=O)COc2ccc([N+](=O)[O-])cc2)cc1 | i | 7.9 | i | 36.2 | 38.5 | -3.2
COCCn1c(C)cc(C(=O)CSc2nnc3ccccn23)c1C | i | -51.2* | i | -59.6 | 36.5 | /
Cc1cc(C)cc(OCC(=O)NNC(=O)CN2C(=O)c3ccccc3C2=O)c1 | i | / | i | / | 3.1 | -0.1
CC(=O)NC1=NN(C(C)=O)C(C)(c2cccnc2)S1 (stereo not given) | i | 4.0 | i | 0.7 | 11.4 | 6.0
O=C(OCC(=O)N1CCN(C(=O)c2ccco2)CC1)c1sc2cc(F)ccc2c1Cl | i | -54.7* | i | -65.6 | -36.8 | 1.8
S=C(Nc1ccc(N2CCOCC2)cc1)Nc1ccc2nc(-c3ccco3)c(-c3ccco3)nc2c1 | i | -9.0 | i | -17.3 | 92.4* | 18.3
CCSC1(SCC)N=C(N)C2(C#N)C(c3ccc(F)cc3)C12C#N (stereo not given) | i | 74.1 | i | 82.5* | 5.5 | /
O=C(C1CCCN(S(=O)(=O)c2ccc(Br)s2)C1)N1CCN(c2ccccc2)CC1 (stereo not given) | i | 6.8 | i | 4.9 | 32.0 | -4.7
COc1ccc(N2C(=O)CC(N(CCc3ccc(OC)c(OC)c3)C(=S)Nc3ccccc3)C2=O)cc1 (stereo not given) | i | -2.7 | i | 28.2 | -6.0 | -17.9
O=C(CCNS(=O)(=O)c1c(Cl)cccc1Cl)OCC(=O)c1ccccc1 | i | 7.5 | i | -14.1 | -15.6 | -8.2
SMILES | CHT inh | HSF1 inh | CHT PAM | HSF-1 act | PHOSPHO1 inh | Hep lipid drop
Cc1ccc(-c2noc(C3CCCCC3)n2)cc1 | i | 21.8 | i | 42.8 | 10.5 | /
CN(C(=O)OC(C)(C)C)c1ccc(-c2nc3ccccc3s2)cc1 | i | -93.2* | i | -94.3 | / | /
CCCNC(=O)CN1C(=O)COc2ccc(S(=O)(=O)N3CC(C)CC(C)C3)cc21 (stereo not given) | i | -2.4 | i | 8.0 | 74.3* | -4.7
Cc1cccc(Cc2nnc(CCC(=O)N(C)Cc3ccncc3C)o2)c1 | i | -8.1 | i | 0.5 | 51.8 | -8.9
COc1cccc(-n2cnc3sc(-c4ccccc4)cc3c2=O)c1 | i | 23.9 | i | 53.9* | / | /
CSc1sc(C(=O)OC(C)C)c2c1C(=O)CC(C)(C)C2 | i | 29.7 | i | 52.8* | 33.4 | ?
COc1ccc(C(=O)/C=C/Nc2cc(C)on2)c(OC)c1 | i | -58.2* | i | -66.2 | 8.5 | /
CC1CC(C)(C)CC2(C1)NC(=S)N(c1ccccc1)N2 (stereo not given) | i | 5.6 | i | 35.7 | 97.9* | 15.7
COc1ccc(OCC(=O)NC(CC(=O)O)c2ccc(OC)c(OC)c2)cc1 (stereo not given) | i | -2.8 | i | -13.7 | -12.6 | 5.1
CCOC(=O)c1sc(NC(=O)CSc2n[nH]c(-c3ccccc3)n2)c(C#N)c1C | i | ? | i | -58.9 | 76.6* | 4.2
CC(C)CNc1nnnc2c1sc1nc(N3CCOCC3)c3c(c12)CCCC3 | i | -6.2 | i | 15.0 | 19.7 | -14.2
CSCC[C@H](NC(=O)[C@@H]1Cc2ccccc2CN1)C(=O)Nc1ccc2c(c1)OCCO2 | i | -52.4* | i | -61.1 | 22.4 | 10.3
CCOC(=O)c1c(-c2ccc(-c3ccccc3)cc2)csc1NC(=O)c1cccc(N2C(=O)CCC2=O)c1 | i | -7.7 | i | -5.0 | 3.5 | -26.1
Cc1ccc(N2CC(C(=O)Nc3cc(C)on3)CC2=O)c(C)c1 (stereo not given) | i | -2.2 | i | 10.9 | 27.9 | -21.4
COc1ccc(CNC(=O)C2CCCN2S(=O)(=O)c2ccc(S(=O)(=O)N(C)C)cc2)cc1 (stereo not given) | i | 5.6 | i | -5.2 | -8.5 | /
O=C(O)/C=C\C(=O)Nc1ccccc1C#Cc1ccc(Br)cc1 | i | 13.7 | i | 55.6* | 10.7 | 7.0
CC(C)(C)NC(=O)C(c1ccc(Cl)cc1)N(Cc1ccco1)C(=O)CCl (stereo not given) | i | -0.4 | i | 12.7 | 35.6 | -3.7
Nc1nnnn1CC(=O)N/N=C/c1ccccn1 | i | 47.9 | i | 98.2* | 44.1 | 12.8
COC(=O)C1N[C@@H]([C@@H](NC(=O)COc2ccccc2)C(=O)NCc2ccc(OC)cc2)SC1(C)C (stereo not given in full) | i | -3.5 | i | 1.0 | / | /
O=C(COC(=O)CNC(=O)c1sc2ccccc2c1Cl)NC1CCS(=O)(=O)C1 (stereo not given) | i | -0.3 | i | 22.5 | / | /
CCCCN(C(=O)c1ccc2c(c1)OCO2)c1c(N)n(CCCC)c(=O)[nH]c1=O | i | 0.1 | i | -3.5 | / | /
O=C(CSc1nnnn1C1CCCC1)N1CCOCC1 | i | -6.7 | i | -18.9 | 20.3 | 5.3
COc1ccc(O)c(-c2cn[nH]c2-c2cccs2)c1 | i | 0.3 | i | 2.2 | 0.2 | -17.3
CC(C)CCNC1c2ccccc2C(=O)N1Cc1ccccc1 (stereo not given) | i | 26.4 | i | 53.6* | 29.1 | -0.6
O=C(Nc1nnc(C2CC2)s1)C1COc2ccccc2O1 (stereo not given) | i | 5.3 | i | 26.7 | 32.2 | -35.5
